Assay [1] deals with Aspergillus flavus. The assay can be described thus: Antifungal activity against Aspergillus flavus after 48 hrs […]. It is filed as functional.
Assay [2] has as its system Klebsiella pneumoniae. The assay can be described thus: Antibacterial activity against Klebsiella pneumoniae after 24 hrs by broth dilution technique. Format: functional. In short, it runs like this: (§1)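 MIC by broth dilution in nutrient broth with logarithmic serial twofold dilutions of compound. Inoculum approx. 5×10^5 c.f.u actively dividing bacteria. Incubated 24 h at 37 °C, growth monitored visually and spectrophotometrically. MIC taken as the lowest concentration (highest dilution) arresting growth. Ciprofloxacin reference.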
For orientation: In broth dilution the organism is exposed to a series of concentrations in liquid medium.

For assay [3], the system named is Pseudomonas aeruginosa. The assay can be described thus: Antibacterial activity against Pseudomonas aeruginosa ATCC 27853 assessed as inhibition zone diameter after 24 hrs […]. Format: functional. A digest of the protocol:
(§2)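 Disc diffusion on nutrient agar. Inoculum 1-2 × 10^7 c.f.u/ml (0.5 McFarland) spread over the plate surface. Sterile 6.25 mm filter-paper discs soaked in a known concentration of compound. Solvent and growth controls included. Plates incubated inverted 24 h at 37 °C, then inhibition zone diameter measured in mm. Ciprofloxacin reference.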

The subject of assay [4] is Talaromyces marneffei. Put plainly: Antifungal activity against Penicillium marneffei assessed as inhibition zone diameter […] by agar dilution method. Format: functional. In short, it runs like this: (§3)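 Compounds in DMSO placed in punched wells on Sabouraud agar (peptone, glucose, agar, pH 5.7) lawned with saline spore suspension. Plates pre-dried 1 h at 37 °C. Controls in triplicate, incubation at 37 °C for 3-4 days, then inhibition zone diameter read in mm. Amphotericin B reference.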

The subject of assay [5] is Pseudomonas aeruginosa. Put plainly: Antibacterial activity against Pseudomonas aeruginosa ATCC 27853 after 24 hrs by broth dilution technique. Format: functional. Particulars: ATCC 27853, 24 h. A digest of the protocol:
as §1

The test system of assay [6] is Streptococcus pyogenes. The assay can be described thus: Antibacterial activity against Streptococcus pyogenes after 24 hrs by broth dilution technique. It is filed as functional. In short, it runs like this:
as §1

Assay [7] concerns Streptococcus pyogenes. The assay can be described thus: Antibacterial activity against Streptococcus pyogenes assessed as inhibition zone diameter after 24 hrs by disc diffusion method. A general note: Agar diffusion results depend on both activity and mobility in agar.
In assay [8] the test system is Aspergillus flavus. Put plainly: Antifungal activity against Aspergillus flavus assessed as inhibition zone diameter […] by agar dilution method. Format: functional. In short, it runs like this: as §3
(Agar dilution tests growth on a series of plates holding different concentrations.)

Assay [9] deals with Talaromyces marneffei. The assay can be described thus: Antifungal activity against Penicillium marneffei after 48 hrs […]. Format: functional.
In assay [10] the test system is Aspergillus fumigatus. Put plainly: Antifungal activity against Aspergillus fumigatus after 48 hrs […]. It is filed as functional.
Assay [11] has as its system Escherichia coli. Put plainly: Antibacterial activity against Escherichia coli ATCC 25922 after 24 hrs by broth dilution technique. Format: functional. The conditions noted are these: ATCC 25922, 24 h. A digest of the protocol: as §1
The test system of assay [12] is Candida albicans. Put plainly: Antifungal activity against Candida albicans assessed as inhibition zone diameter […] by agar dilution method. Format: functional. A digest of the protocol:
as §3

In assay [13] the test system is Klebsiella pneumoniae. Put plainly: Antibacterial activity against Klebsiella pneumoniae assessed as inhibition zone diameter after 24 hrs […]. Format: functional. A digest of the protocol: as §2
In assay [14] the test system is Trichophyton mentagrophytes. The assay can be described thus: Antifungal activity against Trichophyton mentagrophytes after 48 hrs […]. It is filed as functional.
In assay [15] the test system is Candida albicans. Put plainly: Antifungal activity against Candida albicans after 48 hrs […]. Format: functional.
Assay [16] relates to Trichophyton mentagrophytes. Put plainly: Antifungal activity against Trichophyton mentagrophytes assessed as inhibition zone diameter […] by agar dilution method. Format: functional. A digest of the protocol: as §3
Assay [17] concerns Staphylococcus aureus. The assay can be described thus: Antibacterial activity against Staphylococcus aureus ATCC 25923 assessed as inhibition zone diameter after 24 hrs […]. Format: functional. In short, it runs like this:
as §2

In assay [18] the test system is Staphylococcus aureus. Put plainly: Antibacterial activity against Staphylococcus aureus ATCC 25923 after 24 hrs by broth dilution technique. It is filed as functional. The conditions noted are these: ATCC 25923, 24 h. A digest of the protocol: as §1
In assay [19] the test system is Aspergillus fumigatus. The assay can be described thus: Antifungal activity against Aspergillus fumigatus assessed as inhibition zone diameter […] by agar dilution method. It is filed as functional. In short, it runs like this: as §3

Converted amounts (≈) assume the structure as drawn.

Experimental findings from ChEMBL document CHEMBL1149770, “Synthesis and antimicrobial studies of novel dichlorofluorophenyl containing aminotriazolothiadiazines” (2008) are described below.

What is called MIC is the least concentration at which growth counts as inhibited. Low readings indicate inhibition by little substance, high ones a need for much substance. On to `Nn1c(SCC(=O)Nc2c(Cl)cccc2Cl)nnc1-c1cc(F)c(Cl)cc1Cl`, for which the MIC in [1] was 6.25 µg/mL (≈ 13 µM); in [2], 6.25 µg/mL (≈ 13 µM); in assay [5], 12.5 µg/mL (≈ 26 µM); in [6], 6.25 µg/mL (≈ 13 µM); in assay [9], 12.5 µg/mL (≈ 26 µM); in [10], 12.5 µg/mL (≈ 26 µM). Besides, the MIC turned out to be 12.5 µg/mL (≈ 26 µM) in assay [11], 25 µg/mL (≈ 52 µM) in assay [14], 12.5 µg/mL (≈ 26 µM) in assay [15] and 6.25 µg/mL (≈ 13 µM) in assay [18]. For the same compound, the “inhibition zone (IZ)” value in assay [3] turned out to be 23 mm; in assay [4], 13 mm; in assay [7] it was 19 mm; in [8] it was 17 mm; in [12], 12 mm; in assay [13], 21 mm. For the same compound, the “inhibition zone (IZ)” value in assay [16] was determined as 10 mm; in [17], 18 mm; in assay [19], 15 mm.

Turning to `Nn1c(SCC(=O)Nc2ccc(F)cc2)nnc1-c1cc(F)c(Cl)cc1Cl`, the MIC in assay [1], in assay [2], in [5], in [6], in assay [9] and in assay [10] was 6.25 µg/mL (≈ 14.5 µM) in each case. Also, the MIC in assay [11], in assay [14], in assay [15] and in assay [18] was 6.25 µg/mL (≈ 14.5 µM) throughout. Also, the “inhibition zone (IZ)” value is 30 mm in assay [3]; 24 mm in assay [4]; 22 mm in assay [7]; 21 mm in assay [8]; 19 mm in [12]; 21 mm in assay [13]. Further, the results for the “inhibition zone (IZ)” value in assay [16], in assay [17] and in assay [19] were 17 mm, 23 mm and 19 mm, respectively.

Take `Cc1ccc(NC2=Nn3c(nnc3-c3cc(F)c(Cl)cc3Cl)SC2)cc1`: the MIC in assay [1], in assay [2], in assay [5], in assay [6], in assay [9] and in assay [10] was 6.25 µg/mL (≈ 15.3 µM) in each case. Moreover, the MIC in assay [11], in assay [14], in assay [15] and in assay [18] was 6.25 µg/mL (≈ 15.3 µM) in each case. Moreover, the “inhibition zone (IZ)” value amounted to 29 mm in assay [3]; 23 mm in assay [4]; 23 mm in assay [7]; 19 mm in assay [8]; 18 mm in assay [12]; 21 mm in assay [13]. Also, the “inhibition zone (IZ)” value is on record as 17 mm in [16], 21 mm in assay [17] and 20 mm in assay [19].

As to `Cc1ccc(NC(=O)CSc2nnc(-c3cc(F)c(Cl)cc3Cl)n2N)cc1`, the MIC in assay [1], in assay [2], in [5], in assay [6], in assay [9] and in assay [10] was 6.25 µg/mL (≈ 14.7 µM) throughout. In addition, the MIC in [11], in assay [14], in assay [15] and in [18] was 6.25 µg/mL (≈ 14.7 µM) each time. The “inhibition zone (IZ)” value was 31 mm in assay [3]; 23 mm in assay [4]; 22 mm in assay [7]; 22 mm in assay [8]; 18 mm in assay [12]; 20 mm in [13]. Besides, the “inhibition zone (IZ)” value in [16] is 18 mm; in assay [17] it was 25 mm; in assay [19], 20 mm.

In the case of `CCOc1ccc(NC2=Nn3c(nnc3-c3cc(F)c(Cl)cc3Cl)SC2)cc1`, the MIC is 25 µg/mL (≈ 57 µM) in assay [1]; 12.5 µg/mL (≈ 28.5 µM) in assay [2]; 25 µg/mL (≈ 57 µM) in assay [5]; 12.5 µg/mL (≈ 28.5 µM) in assay [9]; 12.5 µg/mL (≈ 28.5 µM) in [10]; > 100 µg/mL in [11]. For the same compound, the MIC was > 100 µg/mL in assay [14], 12.5 µg/mL (≈ 28.5 µM) in [15] and 6.25 µg/mL (≈ 14.3 µM) in assay [18]. In addition, the “inhibition zone (IZ)” value is 15 mm in assay [3]; 17 mm in assay [4]; 10 mm in assay [8]; 12 mm in assay [12]; 12 mm in [13]; 20 mm in assay [17]. Besides, in assay [19], the “inhibition zone (IZ)” value worked out at 15 mm.

In the case of `COc1ccc(NC2=Nn3c(nnc3-c3cc(F)c(Cl)cc3Cl)SC2)cc1`, the MIC was 6.25 µg/mL (≈ 14.7 µM) in assay [1]; 12.5 µg/mL (≈ 29.5 µM) in assay [2]; 25 µg/mL (≈ 58.9 µM) in assay [5]; 12.5 µg/mL (≈ 29.5 µM) in [6]; > 100 µg/mL in assay [9]; 12.5 µg/mL (≈ 29.5 µM) in [10]. Also, the MIC in [11] was > 100 µg/mL; in [14], 12.5 µg/mL (≈ 29.5 µM); in [15], 6.25 µg/mL (≈ 14.7 µM); in assay [18] it was 6.25 µg/mL (≈ 14.7 µM). Further, the “inhibition zone (IZ)” value in assay [3] stood at 15 mm; in assay [7], 16 mm; in assay [8], 18 mm; in assay [12], 19 mm; in [13], 12 mm; in [16], 13 mm. Moreover, the “inhibition zone (IZ)” value is listed as 22 mm in assay [17] and 12 mm in assay [19].

Take `Cc1ccc(NC2=Nn3c(nnc3-c3cc(F)c(Cl)cc3Cl)SC2)c(C)c1`: the minimum inhibitory concentration (MIC) in assay [1] is 12.5 µg/mL (≈ 29.6 µM); in [2] it was 12.5 µg/mL (≈ 29.6 µM); in assay [5], 12.5 µg/mL (≈ 29.6 µM); in [6], 12.5 µg/mL (≈ 29.6 µM); in assay [9] it was > 100 µg/mL; in assay [10], 25 µg/mL (≈ 59.2 µM). Moreover, the MIC in [11] was 12.5 µg/mL (≈ 29.6 µM); in assay [14] it was 12.5 µg/mL (≈ 29.6 µM); in [15] it was 25 µg/mL (≈ 59.2 µM); in assay [18] it was > 100 µg/mL. Further, the “inhibition zone (IZ)” value in assay [3] was 18 mm; in [7], 11 mm; in assay [8], 15 mm; in assay [12], 8 mm; in assay [13], 14 mm; in assay [16] it was 12 mm. For the same compound, in assay [19], the “inhibition zone (IZ)” value stood at 9 mm.

Consider `Fc1cc(-c2nnc3n2N=C(Nc2ccc(Cl)cc2Cl)CS3)c(Cl)cc1Cl`, for which the MIC in assay [1] was 25 µg/mL (≈ 54 µM); in [2], 12.5 µg/mL (≈ 27 µM); in assay [5], > 100 µg/mL; in assay [9], 12.5 µg/mL (≈ 27 µM); in [10] it was 6.25 µg/mL (≈ 13.5 µM); in assay [11], 12.5 µg/mL (≈ 27 µM). The MIC in assay [14] is 12.5 µg/mL (≈ 27 µM); in assay [15], 12.5 µg/mL (≈ 27 µM); in assay [18] it was > 100 µg/mL. For the same compound, the “inhibition zone (IZ)” value in assay [4] is 12 mm; in assay [8], 8 mm; in assay [12], 15 mm; in assay [13] it was 17 mm; in assay [16], 11 mm; in [19] it was 19 mm.
